# Test results taken from ChEMBL document CHEMBL4680111, “Target Validation and Identification of Novel Boronate Inhibitors of the Plasmodium falciparum Proteasome” (J Med Chem, 2018).
# pIC50: −log10 of the molar value. Calls of active or inactive are those of the source. The rule behind the calls is not given here.
# How the values were obtained:
# Plasmodium falciparum [1] = test: Antiplasmodial activity against DHA-sensitive and sorbitol synchronized ring stage forms of Plasmodium falciparum Cam3.II^rev expressing K13 wild-type genotype assessed as reduction in parasitemia incubated for 3 hrs by pulse exposure based Syto-61 staining dye based flow cytometry analysis; type: functional; details: read-out: LD50 (the source's name)
# Outline: (§1)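 Tightly synchronized early-ring parasites (1-3 h post-invasion) exposed to compound for 3 h, then viability assessed in the next cycle. Cells stained with 2 µM Syto-61 and parasitemia read by flow cytometry, normalized to untreated and kill controls (2 µM DHA, 48-72 h). Mean ± SEM of three independent experiments.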
# [2] = Selectivity index, ratio of LD50 for cytotoxicity against human HepG2 cells to LD50 for antiplasmodial activity against Plasmodium falciparum 3D7 sorbitol-treated ring stage; type: toxicity, cell-based; details: read-out: Selectivity Index
# Plasmodium falciparum [3] = test: Antiplasmodial activity against sorbitol synchronized ring stage Plasmodium falciparum 3D7 assessed as reduction in parasitemia incubated for 72 hrs by Syto-61 staining dye based flow cytometry analysis; type: functional; details: read-out: LD50 (the source's name)
# Outline: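 Sorbitol-treated ring-stage parasites in O+ human erythrocytes were incubated with compound for 72 h, and viability was read in the second cycle. Read-out was Syto-61 (2 µM) flow cytometry of parasitemia, normalized to untreated and 2 µM DHA-killed controls. Mean ± SEM of three independent experiments.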
# [4] = Inhibition of Plasmodium falciparum 20S proteasome beta 1 subunit caspase-like activity using fluorogenic peptide Ac-nLPnLD-AMC as substrate in presence of PA28alpha incubated for 1 to 2 hrs by fluorescence microplate reader assay
# [5] = molecular target: T1, Proteasome subunit beta type-10 (Homo sapiens, UniProt P40306); test: Inhibition of human 20S immunoproteasome beta 2 subunit trypsin-like activity using fluorogenic peptide Ac-WLR-AMC as substrate in presence of PA28alpha incubated for 1 to 2 hrs by fluorescence microplate reader assay
# T1 sequence (P40306 whole entry): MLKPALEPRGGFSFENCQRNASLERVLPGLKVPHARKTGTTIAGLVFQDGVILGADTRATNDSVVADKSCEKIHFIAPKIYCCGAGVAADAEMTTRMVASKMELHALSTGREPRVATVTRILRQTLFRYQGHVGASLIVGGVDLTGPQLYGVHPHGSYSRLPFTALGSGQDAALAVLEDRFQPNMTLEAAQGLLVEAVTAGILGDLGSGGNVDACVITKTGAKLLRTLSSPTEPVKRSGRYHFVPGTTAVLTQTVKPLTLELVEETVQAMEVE
# [6] = tested on: Plasmodium falciparum 3D7; test: Inhibition of 20S proteasome beta 5 subunit in bortezomib-resistant Plasmodium falciparum 3D7 assessed as inhibition of BMV037 probe labeling at 1 to 10 uM incubated for 1 hr by SDS-PAGE analysis; details: dose 1-10 µM
# [7] = molecular target: T2, Proteasome subunit beta type-6 (Homo sapiens, UniProt P28072); test: Inhibition of human 20S constitutive proteasome beta 1 subunit caspase-like activity using fluorogenic peptide Ac-nLPnLD-AMC as substrate in presence of PA28alpha incubated for 1 to 2 hrs by fluorescence microplate reader assay
# T2 sequence (P28072 whole entry): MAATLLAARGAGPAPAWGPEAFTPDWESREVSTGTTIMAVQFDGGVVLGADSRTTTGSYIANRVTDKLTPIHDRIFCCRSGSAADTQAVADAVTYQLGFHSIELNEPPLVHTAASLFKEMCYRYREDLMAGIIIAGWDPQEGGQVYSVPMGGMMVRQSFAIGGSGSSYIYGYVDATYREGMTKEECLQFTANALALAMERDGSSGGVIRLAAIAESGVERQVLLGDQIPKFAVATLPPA
# [8] = Inhibition of Plasmodium falciparum 20S proteasome beta 5 subunit chymotrypsin-like activity using fluorogenic peptide Ac-WLA-AMC as substrate in presence of PA28alpha incubated for 1 to 2 hrs by fluorescence microplate reader assay
# Plasmodium falciparum [9] = test: Antiplasmodial activity against DHA-resistant and sorbitol synchronized ring stage forms of Plasmodium falciparum Cam3.II^R539T expressing K13 mutant assessed as reduction in parasitemia incubated for 3 hrs by pulse exposure based Syto-61 staining dye based flow cytometry analysis; type: functional; details: read-out: LD50 (the source's name); outline: as §1
# [10] = molecular target: T3, Proteasome subunit beta type-8 (Homo sapiens, UniProt P28062); test: Inhibition of human 20S immunoproteasome beta 5 subunit chymotrypsin-like activity using fluorogenic peptide Ac-WLA-AMC as substrate in presence of PA28alpha incubated for 1 to 2 hrs by fluorescence microplate reader assay
# T3 sequence (P28062 whole entry): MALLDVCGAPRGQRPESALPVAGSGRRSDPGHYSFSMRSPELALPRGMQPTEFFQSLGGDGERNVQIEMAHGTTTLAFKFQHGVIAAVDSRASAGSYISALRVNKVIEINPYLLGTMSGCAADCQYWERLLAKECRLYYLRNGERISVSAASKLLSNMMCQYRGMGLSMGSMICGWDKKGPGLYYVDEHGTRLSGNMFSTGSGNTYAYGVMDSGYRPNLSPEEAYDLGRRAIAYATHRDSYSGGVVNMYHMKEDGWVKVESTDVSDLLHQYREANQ
# [11] = Inhibition of Plasmodium falciparum 20S proteasome beta 2 subunit trypsin-like activity using fluorogenic peptide Ac-WLR-AMC as substrate in presence of PA28alpha incubated for 1 to 2 hrs by fluorescence microplate reader assay
# [12] = molecular target: T4, Proteasome Macropain subunit MB1 (Homo sapiens, UniProt P28074); test: Inhibition of human 20S constitutive proteasome beta 5 subunit chymotrypsin-like activity using fluorogenic peptide Ac-WLA-AMC as substrate in presence of PA28alpha incubated for 1 to 2 hrs by fluorescence microplate reader assay
# T4 sequence (P28074 whole entry): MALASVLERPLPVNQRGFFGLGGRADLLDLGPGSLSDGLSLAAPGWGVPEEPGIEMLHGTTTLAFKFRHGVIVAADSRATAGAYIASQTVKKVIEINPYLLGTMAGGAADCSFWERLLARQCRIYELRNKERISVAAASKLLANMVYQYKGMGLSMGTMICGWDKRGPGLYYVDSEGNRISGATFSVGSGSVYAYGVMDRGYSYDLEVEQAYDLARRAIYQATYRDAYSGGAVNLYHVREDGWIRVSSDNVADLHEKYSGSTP
# [13] = molecular target: T5, Proteasome subunit beta type-8 (Homo sapiens) (UniProt P28062); test: Inhibition of human 20S immunoproteasome beta 5 subunit assessed as inhibition of BMV037 probe labeling at 1 to 10 uM incubated for 1 hr by SDS-PAGE analysis; details: dose 1-10 µM
# T5 sequence (whole entry): T3 sequence (P28062 whole entry)
# Outline: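 Purified human immuno-20S (20 nM) was incubated with compound at 37°C for 1 h, then labelled with 10 µM BMV037 at 37°C for 2 h. Samples were run on 4-12% Bis-Tris gel with MES buffer, and active subunits were visualised by Cy5 fluorescence.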
# [14] = molecular target: T6, Proteasome subunit beta type-9 (Homo sapiens, UniProt P28065); test: Inhibition of human 20S immunoproteasome beta 1 subunit caspase-like activity using fluorogenic peptide Ac-nLPnLD-AMC as substrate in presence of PA28alpha incubated for 1 to 2 hrs by fluorescence microplate reader assay
# T6 sequence (P28065 whole entry): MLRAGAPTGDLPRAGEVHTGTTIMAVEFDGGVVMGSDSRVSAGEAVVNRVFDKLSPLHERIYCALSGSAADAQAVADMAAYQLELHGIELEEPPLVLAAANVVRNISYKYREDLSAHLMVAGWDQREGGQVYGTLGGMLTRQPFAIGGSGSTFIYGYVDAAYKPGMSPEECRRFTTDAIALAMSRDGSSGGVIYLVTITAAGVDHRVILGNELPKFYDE
smiles,measurement,setting,value
CC(=O)N1CCC[C@@H]1C(=O)N[C@@H](C)C(=O)N[C@@H](Cc1ccccc1)B(O)O,LC50,Plasmodium falciparum [1],900 nM
same,selectivity ratio,[2],56
same,LC50,Plasmodium falciparum [3],120 nM
same,pIC50,[4],5.50
same,pIC50,[5],< 5.00
same,inhibition,[6],Active
same,pIC50,[7],5.47
same,pIC50,[8],5.82
same,LC50,Plasmodium falciparum [9],820 nM
same,pIC50,[10],7.55
same,pIC50,[11],< 5.00
same,pIC50,[12],6.66
same,inhibition,[13],Active
same,pIC50,[14],8.10
Cc1ccc(S(=O)(=O)N[C@@H](CC(=O)NCC(C)(C)C)C(=O)N[C@@H](Cc2ccccc2)C(=O)N[C@@H](CC(C)C)B(O)O)cc1,LC50,Plasmodium falciparum [1],210 nM
same,selectivity ratio,[2],4
same,LC50,Plasmodium falciparum [3],65 nM
same,pIC50,[4],5.75
same,pIC50,[5],6.89
same,inhibition,[6],Active
same,pIC50,[7],5.80
same,pIC50,[8],7.80
same,LC50,Plasmodium falciparum [9],190 nM
same,pIC50,[10],8.30
same,pIC50,[11],7.15
same,pIC50,[12],8.05
same,inhibition,[13],Active
same,pIC50,[14],7.54
CC(C)C[C@H](NC(=O)[C@H](Cc1ccccc1)NC(=O)Cc1ccc(O)cc1)B(O)O,LC50,Plasmodium falciparum [1],180 nM
same,selectivity ratio,[2],0.7
same,LC50,Plasmodium falciparum [3],61 nM
same,pIC50,[4],6.22
same,pIC50,[5],6.52
same,inhibition,[6],inactive
same,pIC50,[7],7.28
same,pIC50,[8],8.00
same,LC50,Plasmodium falciparum [9],160 nM
same,pIC50,[10],8.89
same,pIC50,[11],7.22
same,pIC50,[12],8.85
same,inhibition,[13],Active
same,pIC50,[14],8.30
